Laboratory results taken from ChEMBL document CHEMBL1126720 (J Med Chem, 1993).

How the values were obtained:
[1] = Hypersensitivity factor is the ratio of IC50(AA8) to IC50(UV4) under aerobic conditions; assay type: functional
Summary of the method: (§1)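 Log-phase AA8 (200 viable cells/well) or UV4 (300 viable cells/well) cells with 5000 lethally irradiated AA8 feeder cells per well, in α-MEM with 10% heat-inactivated fetal calf serum. Cell mass read after 72-78 h by methylene blue protein staining and absorbance. IC50 = concentration reducing cell mass to 50% of the mean of 8 same-plate controls; means of at least 3 determinations ± SEM. Hypersensitivity factor = aerobic IC50(AA8)/IC50(UV4).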

[2] = Ratio of aerobic CT10 to that of hypoxic CT10 (for a 1-h exposure); assay type: functional
Summary of the method: (§2)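 Clonogenic assay in magnetically stirred 10-mL suspensions of late log-phase UV4 cells at 2×10^6 cells/mL, 37 °C, continuously gassed with 5% CO2 in air or N2; samples removed periodically across a range of drug concentrations. CT10 (concentration × time for 10% survival) taken from survival curves; hypoxic selectivity = ratio of aerobic to hypoxic CT10.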

[3] = Growth inhibition against CHO-derived cell line AA8; assay type: functional, cell-based, Cricetulus griseus; summary of the method: as §1
[4] = (§3) Cytotoxicity was measured for 90% kill in UV4 cells under aerobic conditions; assay type: functional, Cricetulus griseus; summary of the method: as §2
UV4 = assay: as §3; assay type: functional; conditions: Cricetulus griseus; summary of the method: as §2
[5] = Ratio of aerobic CT10 to that of hypoxic CT10; assay type: functional; summary of the method: as §2
[6] = Growth inhibition against CHO-derived cell line AA8 (Non toxic at solubility limit) [RB6145 used as positive control]; assay type: functional, cell-based, Cricetulus griseus; summary of the method: as §1
[7] = Hypersensitivity factor is the ratio of IC50(AA8) to IC50(UV4) under aerobic conditions; ND = Nontoxic at the solubility level; assay type: functional; summary of the method: as §1
[8] = Cricetulus griseus, CHO-derived

Molecule | HF ratio [1] | IC50 ([3]; cho-derived) | other results
O=[N+]([O-])c1nccn1CC(O)CNCCBr (stereo not given) | 5.9 |  | Ratio [2]: 50; IC50 [3, 8]: 145 µM; CT10 [4]: 6600 µM·h
CCN(CC)CCN | 0.99 |  | IC50 [3, 8]: 19000 µM
ClCCNCCNCCCl | 29 |  | IC50 [3, 8]: 30 µM
CCNCCNCC | 0.7 |  | IC50 [3, 8]: 2400 µM
Bis (2,4-pentanedionato) (N,N'-bis(2-chloroethyl)ethylenediamine)cobalt(III) Percholate [listing 1 of 2 here] |  | 890 µM | 
Bis (2,4-pentanedionato) (N,N'-bis(2-chloroethyl)ethylenediamine)cobalt(III) Percholate [listing 2 of 2 here] | 14 |  | CT10 (UV4): 21500 µM·h; Ratio [5]: 1.6
Bis (2,4-pentanedionato) (N,N'-bis(2-diethylethylenediamine)cobalt(III) Percholate [listing 1 of 2 here] |  |  | IC50 [6]: > 5000 µM
Bis (2,4-pentanedionato) (N,N'-bis(2-diethylethylenediamine)cobalt(III) Percholate [listing 2 of 2 here] |  |  | HF ratio [7]: Nontoxic
Bis (2,4-pentanedionato) (N,N-bis(2-chloroethyl)ethylenediamine)cobalt(III) Percholate [listing 1 of 2 here] |  | 3.1 µM | 
Bis (2,4-pentanedionato) (N,N-bis(2-chloroethyl)ethylenediamine)cobalt(III) Percholate [listing 2 of 2 here] | 64 |  | CT10 (UV4): 0.64 µM·h; Ratio [5]: 1.9
Bis (2,4-pentanedionato) (N,N-diethylethylenediamine)cobalt(III) Percholate [listing 1 of 2 here] |  | 34 µM | 
Bis (2,4-pentanedionato) (N,N-diethylethylenediamine)cobalt(III) Percholate [listing 2 of 2 here] | 0.9 |  | 
Bis (3-chlorol-2,4-pentanedionato) (N,N-bis(2-chloroethyl)ethylenediamine)cobalt(III) Percholate [listing 1 of 2 here] |  | 26 µM | 
Bis (3-chlorol-2,4-pentanedionato) (N,N-bis(2-chloroethyl)ethylenediamine)cobalt(III) Percholate [listing 2 of 2 here] | 13 |  | 
Bis (3-ethyl-2,4-pentanedionato) (N,N'-bis(2-chloroethyl)ethylenediamine)cobalt(III) Percholate [listing 1 of 2 here] |  | 139 µM | 
Bis (3-ethyl-2,4-pentanedionato) (N,N'-bis(2-chloroethyl)ethylenediamine)cobalt(III) Percholate [listing 2 of 2 here] | 4.8 |  | 
Bis (3-ethyl-2,4-pentanedionato) (N,N-bis(2-chloroethyl)ethylenediamine)cobalt(III) Percholate [listing 1 of 2 here] |  | 2.3 µM | 
Bis (3-ethyl-2,4-pentanedionato) (N,N-bis(2-chloroethyl)ethylenediamine)cobalt(III) Percholate [listing 2 of 2 here] | 20 |  | CT10 (UV4): 0.51 µM·h; Ratio [5]: 4.9
Bis (3-methyl-2,4-pentanedionato) (N,N'-bis(2-chloroethyl)ethylenediamine)cobalt(III) Percholate [listing 1 of 2 here] |  | 650 µM | 
Bis (3-methyl-2,4-pentanedionato) (N,N'-bis(2-chloroethyl)ethylenediamine)cobalt(III) Percholate [listing 2 of 2 here] | 2.7 |  | CT10 (UV4): > 2720 µM·h; Ratio [5]: > 1
Bis (3-methyl-2,4-pentanedionato) (N,N-bis(2-chloroethyl)ethylenediamine)cobalt(III) Percholate [listing 1 of 2 here] |  | 4.6 µM | 
Bis (3-methyl-2,4-pentanedionato) (N,N-bis(2-chloroethyl)ethylenediamine)cobalt(III) Percholate [listing 2 of 2 here] | 48 |  | CT10 (UV4): 2.4 µM·h; Ratio [5]: 20
Bis (3-n-propyl-2,4-pentanedionato) (N,N-bis(2-chloroethyl)ethylenediamine)cobalt(III) Percholate [listing 1 of 2 here] |  | 1.35 µM | 
Bis (3-n-propyl-2,4-pentanedionato) (N,N-bis(2-chloroethyl)ethylenediamine)cobalt(III) Percholate [listing 2 of 2 here] |  | 18.5 µM | 
